Activity calls are given as the source filed them. No cut-off for these calls is given here.
Columns and labels:
[1] = biological target: T1, Ectonucleoside triphosphate diphosphohydrolase 2 (Homo sapiens) (UniProt Q9Y5L3); experiment: Activity of human NTPDase2 expressed in COS7 cells assessed as amount of inorganic phosphate released using ATP as the substrate at 100 uM after 15 mins by malachite green reagent method; format: cell-based; conditions: COS-7
T1 sequence (whole entry): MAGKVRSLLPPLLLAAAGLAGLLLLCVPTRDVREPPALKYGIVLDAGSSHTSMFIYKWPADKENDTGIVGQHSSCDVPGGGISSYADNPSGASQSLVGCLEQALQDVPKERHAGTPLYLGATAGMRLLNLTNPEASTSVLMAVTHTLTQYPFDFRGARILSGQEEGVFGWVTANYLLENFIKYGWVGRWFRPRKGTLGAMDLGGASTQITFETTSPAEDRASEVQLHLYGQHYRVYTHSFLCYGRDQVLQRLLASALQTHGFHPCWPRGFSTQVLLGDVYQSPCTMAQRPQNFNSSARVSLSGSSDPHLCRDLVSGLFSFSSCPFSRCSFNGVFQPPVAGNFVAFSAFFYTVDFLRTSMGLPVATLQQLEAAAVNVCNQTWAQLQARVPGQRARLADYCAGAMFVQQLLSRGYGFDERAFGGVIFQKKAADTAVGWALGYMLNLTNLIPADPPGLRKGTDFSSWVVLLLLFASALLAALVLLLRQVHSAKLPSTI
Procedure, shortened: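 Crude membrane-enriched protein extract of transiently transfected COS-7 cells, preincubated 3 min at 37 °C in Tris-Ringer buffer pH 7.3. Reaction started with 100 μM ATP, or with the analogue alone at 100 μM to test it as substrate. Stopped after 15 min with malachite green reagent; released Pi read at 630 nm. Mean ± SD, n = 3.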

[2] = biological target: P2Y purinoceptor 2 (Homo sapiens) (UniProt P41231); experiment: Agonist activity at GFP tagged-human P2Y2 receptor expressed in human 1321N1 cells assessed as elevation in calcium level at 25 uM after 30 mins by fluorescence spectrophotometric analysis; format: functional, cell-based
P2Y purinoceptor 1 = P2Y purinoceptor 1 (Homo sapiens, UniProt P47900); experiment: Agonist activity at GFP tagged-human P2Y1 receptor expressed in human 1321N1 cells assessed as elevation in calcium level after 30 mins by fluorescence spectrophotometric analysis; format: functional, cell-based
Autotaxin (Homo sapiens) = Autotaxin (Homo sapiens) (UniProt Q13822); experiment: Inhibition of human secreted NPP2 expressed in COS7 cells assessed as production of p-nitrophenol using pnp-TMP as the substrate at 100 uM after 15 mins by malachite green reagent method; format: cell-based; conditions: COS-7
Procedure, shortened: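 Human NPP1, NPP2 (membrane lysate or conditioned medium for the secreted form) or NPP3 from transfected COS-7 cells, preincubated 3 min at 37 °C in 50 mM Tris pH 8.5 buffer with CaCl2, NaCl and KCl. Substrate and inhibitor both at 100 μM final. pnp-TMP: p-nitrophenol read at 405 nm at 15 min. ATP or Ap5A: stopped at 30 min with perchloric acid, then HPLC. Results as % residual activity versus control; three to six experiments in triplicate.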

[3] = biological target: T2, P2Y purinoceptor 11 (Homo sapiens) (UniProt Q96G91); experiment: Agonist activity at GFP tagged-human P2Y11 receptor expressed in human 1321N1 cells assessed as elevation in calcium level at 50 uM after 30 mins by fluorescence spectrophotometric analysis; format: functional, cell-based
T2 sequence (whole entry): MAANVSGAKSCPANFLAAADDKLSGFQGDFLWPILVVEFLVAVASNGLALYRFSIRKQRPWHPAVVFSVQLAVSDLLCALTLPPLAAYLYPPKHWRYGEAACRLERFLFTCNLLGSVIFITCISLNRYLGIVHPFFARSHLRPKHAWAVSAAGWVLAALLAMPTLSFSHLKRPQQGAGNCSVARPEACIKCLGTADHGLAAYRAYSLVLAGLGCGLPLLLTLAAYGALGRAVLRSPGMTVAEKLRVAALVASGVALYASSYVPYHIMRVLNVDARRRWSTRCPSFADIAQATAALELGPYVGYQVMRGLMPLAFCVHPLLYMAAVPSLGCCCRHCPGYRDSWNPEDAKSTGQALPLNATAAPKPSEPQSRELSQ

P2Y purinoceptor 11 = biological target: T3, P2Y purinoceptor 11 (Homo sapiens, UniProt Q96G91); experiment: Agonist activity at GFP tagged-human P2Y11 receptor expressed in human 1321N1 cells assessed as elevation in calcium level after 30 mins by fluorescence spectrophotometric analysis; format: functional, cell-based
T3 sequence (Q96G91 whole entry): T2 sequence (whole entry)

[4] = biological target: T4, Ectonucleotide pyrophosphatase/phosphodiesterase family member 1 (Homo sapiens) (UniProt P22413); experiment: Activity of human NPP1 expressed in COS7 cells assessed as production of p-nitrophenol using Ap5A as the substrate at 100 uM after 30 mins by malachite green reagent method; format: cell-based; conditions: COS-7
T4 sequence (whole entry): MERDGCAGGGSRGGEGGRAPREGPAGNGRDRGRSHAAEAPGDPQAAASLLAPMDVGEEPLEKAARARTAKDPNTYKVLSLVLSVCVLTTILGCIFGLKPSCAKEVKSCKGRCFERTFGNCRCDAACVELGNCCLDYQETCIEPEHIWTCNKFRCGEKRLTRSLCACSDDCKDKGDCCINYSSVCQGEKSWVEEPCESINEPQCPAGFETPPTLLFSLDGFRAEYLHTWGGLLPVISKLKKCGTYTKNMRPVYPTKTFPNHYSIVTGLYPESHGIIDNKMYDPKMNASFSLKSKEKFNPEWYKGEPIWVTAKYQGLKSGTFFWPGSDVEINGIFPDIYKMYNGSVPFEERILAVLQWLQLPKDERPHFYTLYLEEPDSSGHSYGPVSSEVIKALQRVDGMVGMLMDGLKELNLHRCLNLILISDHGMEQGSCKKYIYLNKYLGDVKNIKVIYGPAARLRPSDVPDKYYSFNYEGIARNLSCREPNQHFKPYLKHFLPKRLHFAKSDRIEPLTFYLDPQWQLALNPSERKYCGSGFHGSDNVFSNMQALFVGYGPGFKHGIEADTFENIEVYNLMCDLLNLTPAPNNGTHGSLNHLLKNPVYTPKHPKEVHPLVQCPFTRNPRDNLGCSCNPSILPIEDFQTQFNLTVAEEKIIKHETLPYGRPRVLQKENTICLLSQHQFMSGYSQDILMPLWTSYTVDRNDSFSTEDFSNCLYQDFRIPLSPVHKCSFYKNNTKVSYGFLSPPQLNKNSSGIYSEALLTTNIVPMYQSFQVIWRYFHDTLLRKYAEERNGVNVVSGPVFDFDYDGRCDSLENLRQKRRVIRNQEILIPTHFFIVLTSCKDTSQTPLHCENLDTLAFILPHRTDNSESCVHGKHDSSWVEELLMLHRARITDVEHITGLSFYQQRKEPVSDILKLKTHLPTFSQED

Sequence of P2Y purinoceptor 2 (Homo sapiens) (P41231 whole entry): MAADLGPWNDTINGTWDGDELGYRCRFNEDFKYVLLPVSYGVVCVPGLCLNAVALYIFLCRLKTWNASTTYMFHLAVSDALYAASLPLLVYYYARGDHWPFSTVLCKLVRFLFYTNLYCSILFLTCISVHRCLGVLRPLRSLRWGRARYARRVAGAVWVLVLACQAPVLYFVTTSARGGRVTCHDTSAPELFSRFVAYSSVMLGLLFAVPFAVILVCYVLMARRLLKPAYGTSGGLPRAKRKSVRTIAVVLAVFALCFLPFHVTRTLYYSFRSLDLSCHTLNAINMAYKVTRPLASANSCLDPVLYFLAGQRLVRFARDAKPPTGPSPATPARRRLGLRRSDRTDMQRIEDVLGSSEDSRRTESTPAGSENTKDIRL
Sequence of P2Y purinoceptor 1 (P47900 whole entry): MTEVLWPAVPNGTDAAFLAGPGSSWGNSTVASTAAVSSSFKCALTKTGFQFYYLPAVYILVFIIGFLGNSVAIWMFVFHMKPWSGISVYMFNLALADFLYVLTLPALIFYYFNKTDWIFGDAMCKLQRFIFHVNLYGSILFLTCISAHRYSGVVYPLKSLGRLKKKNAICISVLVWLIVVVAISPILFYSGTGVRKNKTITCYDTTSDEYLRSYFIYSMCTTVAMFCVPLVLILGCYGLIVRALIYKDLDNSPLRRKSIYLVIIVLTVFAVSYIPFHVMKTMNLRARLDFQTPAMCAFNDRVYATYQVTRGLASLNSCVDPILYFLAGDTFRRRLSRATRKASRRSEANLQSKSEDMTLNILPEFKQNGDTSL

Compound | Activity [1] [%] | Activity [2] | EC50 (P2Y purinoceptor 1) [µM] | inhibition (Autotaxin (Homo sapiens)) [%] | Activity [3] | EC50 (P2Y purinoceptor 11) [µM] | Activity [4] [%]
BP(=O)(OP(=O)(O)CP(=O)(O)OC[C@H]1O[C@@H](n2cnc3c(N)ncnc32)C[C@@H]1O)OP(=O)(O)CP(=O)(O)OC[C@H]1O[C@@H](n2cnc3c(N)ncnc32)C[C@@H]1O | 0.2 | inactive | ≥ 30 | 60 | inactive | – | –
Nc1ncnc2c1ncn2[C@@H]1O[C@H](COP(=O)(O)CP(=O)(O)OP(=O)(O)CP(=O)(O)OC[C@H]2O[C@@H](n3cnc4c(N)ncnc43)[C@H](O)[C@@H]2O)[C@@H](O)[C@H]1O | 0.1 | inactive | 9 | 60 | – | ≥ 40 | 13
BP(=O)(OP(=O)(O)CP(=O)(O)OC[C@H]1O[C@@H](n2cnc3c(N)ncnc32)[C@H](O)[C@@H]1O)OP(=O)(O)CP(=O)(O)OC[C@H]1O[C@@H](n2cnc3c(N)ncnc32)[C@H](O)[C@@H]1O | – | inactive | 0.3 | 60 | – | 13 | 7.5
Nc1ncnc2c1ncn2[C@H]1C[C@H](O)[C@@H](COP(=O)(O)CP(=O)(O)OP(=O)(O)CP(=O)(O)OC[C@H]2O[C@@H](n3cnc4c(N)ncnc43)C[C@@H]2O)O1 | – | inactive | 30 | 60 | inactive | – | 2.3

— ChEMBL document CHEMBL1799960, “Diadenosine 5',5''-(boranated)polyphosphonate analogues as selective nucleotide pyrophosphatase/phosphodiesterase inhibitors” (J Med Chem, 2010)
